Active and inactive are the calls of the source. The rule behind the calls is not given here.
Experiments:
[1] = tested on: MDA-MB-231; experiment: Antiproliferative activity against human MDA-MB-231 cells assessed as reduction in cell viability incubated for 72 hrs by MTT assay; assay type: functional, cell-based; conditions: MDA-MB-231, 72 h
Procedure, shortened: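 MTT viability assay after 72 h of drug exposure. Cells seeded at 5000 per well in 10% FBS and left overnight, then treated in 5% FBS. MTT added for 1 h, dye dissolved in DMSO, absorbance read at 570 nm. Viability given relative to vehicle-treated cells.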

[2] = molecular target: Epidermal growth factor receptor (Homo sapiens) (UniProt P00533); experiment: Induction of EGFR degradation in human MDA-MB-231 cells assessed as reduction in EGFR expression incubated for 48 hrs by immunoblot analysis; assay type: cell-based
Procedure, shortened: (§1)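 After 48 h treatment, cells were scraped and lysed in 1% SDS, 50 mM Tris-HCl pH 8.0, 10 mM EDTA with protease and phosphatase inhibitors. Lysates sonicated, protein measured by BCA, equal amounts run on SDS-PAGE and blotted to nitrocellulose. Primary antibodies (EGFR, c-Met, S473-Akt, Akt, GAPDH) used at 1:1000 overnight at 4 °C, HRP secondaries at 1:5000, ECL detection.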

[3] = molecular target: Hepatocyte growth factor receptor (Homo sapiens) (UniProt P08581); experiment: Induction of c-MET degradation in human MDA-MB-231 cells assessed as reduction in c-Met expression incubated for 48 hrs by immunoblot analysis; assay type: cell-based; procedure, shortened: as §1
[4] = tested on: NCI-H1975; experiment: Antiproliferative activity against human NCI-H1975 cells harbouring EGFR L858R/T790M double mutant assessed as reduction in cell viability incubated for 72 hrs by MTT assay; assay type: functional, cell-based; conditions: NCI-H1975, 72 h
[5] = tested on: PC-9; experiment: Antiproliferative activity against human PC9 cells harbouring EGFR delE746-A750 mutant assessed as reduction in cell viability incubated for 72 hrs by MTT assay; assay type: functional, cell-based; conditions: PC-9, 72 h
[6] = Antiproliferative activity against human CL68 cells harbouring EGFR delE746-A750/T790M mutant assessed as reduction in cell viability incubated for 72 hrs by MTT assay; assay type: functional, cell-based
[7] = tested on: CL97; experiment: Antiproliferative activity against human CL97 cells harbouring EGFR G719A/T790M mutant assessed as reduction in cell viability incubated for 72 hrs by MTT assay; assay type: functional, cell-based; conditions: CL97, 72 h
[8] = tested on: A549; experiment: Antiproliferative activity against wild type human A549 cells assessed as reduction in cell viability incubated for 72 hrs by MTT assay; assay type: functional, cell-based; conditions: A549, 72 h
[9] = tested on: NCI-H1975; experiment: Growth inhibition of human NCI-H1975 cells incubated for 3 days by CellTiter 96 aqueous nonradioactive cell proliferation assay; assay type: functional; conditions: NCI-H1975, 72 h
[10] = tested on: MDA-MB-231; experiment: Growth inhibition of human MDA-MB-231 cells incubated for 3 days by CellTiter 96 aqueous nonradioactive cell proliferation assay; assay type: functional; conditions: MDA-MB-231, 72 h

Sequence of Epidermal growth factor receptor (Homo sapiens) (P00533 whole entry): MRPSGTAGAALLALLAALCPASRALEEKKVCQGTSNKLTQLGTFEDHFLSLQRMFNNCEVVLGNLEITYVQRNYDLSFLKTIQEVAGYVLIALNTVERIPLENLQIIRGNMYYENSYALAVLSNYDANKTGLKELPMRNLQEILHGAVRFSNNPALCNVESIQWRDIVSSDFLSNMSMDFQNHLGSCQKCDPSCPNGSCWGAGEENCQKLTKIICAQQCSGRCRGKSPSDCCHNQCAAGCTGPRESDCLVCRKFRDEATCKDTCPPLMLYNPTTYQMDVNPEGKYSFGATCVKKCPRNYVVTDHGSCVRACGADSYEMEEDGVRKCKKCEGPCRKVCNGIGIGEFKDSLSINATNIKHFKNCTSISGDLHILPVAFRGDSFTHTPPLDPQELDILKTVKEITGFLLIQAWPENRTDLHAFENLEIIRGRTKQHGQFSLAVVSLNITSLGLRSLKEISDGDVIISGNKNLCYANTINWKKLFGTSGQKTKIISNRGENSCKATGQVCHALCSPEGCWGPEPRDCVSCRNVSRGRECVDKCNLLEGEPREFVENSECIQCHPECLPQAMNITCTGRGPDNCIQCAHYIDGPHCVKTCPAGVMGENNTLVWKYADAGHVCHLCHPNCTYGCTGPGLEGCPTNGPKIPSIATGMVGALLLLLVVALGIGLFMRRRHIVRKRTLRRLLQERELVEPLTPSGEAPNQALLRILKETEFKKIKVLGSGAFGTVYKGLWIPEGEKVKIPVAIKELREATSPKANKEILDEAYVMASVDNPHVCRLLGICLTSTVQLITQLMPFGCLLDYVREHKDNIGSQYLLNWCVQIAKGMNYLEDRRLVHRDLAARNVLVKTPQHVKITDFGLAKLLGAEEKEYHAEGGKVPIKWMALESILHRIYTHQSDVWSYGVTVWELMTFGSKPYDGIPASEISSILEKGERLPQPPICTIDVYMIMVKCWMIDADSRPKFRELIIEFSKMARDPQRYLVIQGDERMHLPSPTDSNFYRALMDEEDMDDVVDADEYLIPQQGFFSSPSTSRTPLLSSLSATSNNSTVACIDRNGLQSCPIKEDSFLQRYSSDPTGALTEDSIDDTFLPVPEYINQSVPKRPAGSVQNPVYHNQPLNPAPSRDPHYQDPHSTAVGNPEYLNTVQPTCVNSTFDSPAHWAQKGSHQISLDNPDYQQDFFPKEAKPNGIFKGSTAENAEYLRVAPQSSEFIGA
Sequence of Hepatocyte growth factor receptor (Homo sapiens) (P08581 whole entry): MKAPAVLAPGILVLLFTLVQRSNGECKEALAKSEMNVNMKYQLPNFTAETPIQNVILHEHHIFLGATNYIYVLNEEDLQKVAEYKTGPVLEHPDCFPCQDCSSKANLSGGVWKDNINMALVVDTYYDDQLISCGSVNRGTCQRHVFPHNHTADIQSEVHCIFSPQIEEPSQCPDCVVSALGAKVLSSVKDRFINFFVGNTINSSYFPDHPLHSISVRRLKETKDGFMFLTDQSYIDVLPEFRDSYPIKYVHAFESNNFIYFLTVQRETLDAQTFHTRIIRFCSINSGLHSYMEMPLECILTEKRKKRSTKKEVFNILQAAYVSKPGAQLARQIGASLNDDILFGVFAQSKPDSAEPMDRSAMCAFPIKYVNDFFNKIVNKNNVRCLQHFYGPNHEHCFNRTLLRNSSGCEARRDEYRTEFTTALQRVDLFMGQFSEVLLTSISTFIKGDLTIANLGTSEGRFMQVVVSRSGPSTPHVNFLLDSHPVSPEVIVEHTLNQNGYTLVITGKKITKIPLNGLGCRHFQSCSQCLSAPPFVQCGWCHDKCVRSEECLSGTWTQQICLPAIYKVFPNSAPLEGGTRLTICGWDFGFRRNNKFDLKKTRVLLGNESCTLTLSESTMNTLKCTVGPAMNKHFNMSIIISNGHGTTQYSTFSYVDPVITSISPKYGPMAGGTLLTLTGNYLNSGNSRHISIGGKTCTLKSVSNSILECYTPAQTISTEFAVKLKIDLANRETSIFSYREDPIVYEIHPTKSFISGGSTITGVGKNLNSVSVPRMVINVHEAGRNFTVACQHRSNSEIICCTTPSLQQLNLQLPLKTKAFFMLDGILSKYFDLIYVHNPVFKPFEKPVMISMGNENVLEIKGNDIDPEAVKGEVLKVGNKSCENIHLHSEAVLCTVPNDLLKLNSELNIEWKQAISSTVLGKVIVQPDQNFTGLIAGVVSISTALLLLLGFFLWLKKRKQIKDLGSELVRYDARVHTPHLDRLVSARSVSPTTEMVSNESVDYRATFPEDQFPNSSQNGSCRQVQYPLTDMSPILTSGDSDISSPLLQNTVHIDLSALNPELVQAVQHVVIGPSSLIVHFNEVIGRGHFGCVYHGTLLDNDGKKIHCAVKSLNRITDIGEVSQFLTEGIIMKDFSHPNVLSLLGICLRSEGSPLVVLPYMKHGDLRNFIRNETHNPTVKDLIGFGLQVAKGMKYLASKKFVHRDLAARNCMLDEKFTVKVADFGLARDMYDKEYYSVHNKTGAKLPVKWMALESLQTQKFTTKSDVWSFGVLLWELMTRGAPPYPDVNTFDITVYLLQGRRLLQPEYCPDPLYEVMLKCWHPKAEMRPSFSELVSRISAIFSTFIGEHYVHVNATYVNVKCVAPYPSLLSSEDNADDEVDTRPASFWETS

Structure (SMILES)	IC50 [1] [µM]	other results
O=C(Nc1cccc(-c2nc(-c3ccc(NC(=O)c4cccnc4)cc3Cl)no2)c1)Nc1ccc(NC(=O)C2CCCC2)c(C(F)(F)F)c1	0.3	Activity [2]: Active; Activity [3]: Active
CC(=O)Nc1ccc(NC(=O)Nc2cccc(-c3nc(-c4ccc(NC(=O)c5cccnc5)cc4Cl)no3)c2)cc1	> 10	–
COc1cc(NC(=O)c2cccnc2)ccc1-c1noc(-c2cccc(NS(=O)(=O)c3ccc(NC(C)=O)cc3)c2)n1	> 10	–
CC(=O)Nc1ccc(S(=O)(=O)Nc2cccc(-c3nc(-c4ccc(NC(=O)c5cccnc5)cc4Cl)no3)c2)cc1C	> 10	–
CCN(CC)C(=O)Nc1ccc(S(=O)(=O)Nc2cccc(-c3nc(-c4ccc(NC(=O)c5cccnc5)cc4Cl)no3)c2)cc1	8.7	–
O=C(Nc1cccc(-c2nc(-c3ccc(NC(=O)c4cccnc4)cc3Cl)no2)c1)Nc1ccc(Cl)c(C(F)(F)F)c1	1.9	–
O=C(Nc1ccc(-c2noc(-c3cccc(NS(=O)(=O)c4ccc(NC(=O)N5CCOCC5)cc4)c3)n2)c(Cl)c1)c1cccnc1	> 10	–
O=C(Nc1ccc(-c2noc(-c3cccc(NS(=O)(=O)c4ccc(C(F)(F)F)cc4)c3)n2)c(Cl)c1)c1cccnc1	> 10	–
CNC(=O)Nc1ccc(S(=O)(=O)Nc2cccc(-c3nc(-c4ccc(NC(=O)c5cccnc5)cc4Cl)no3)c2)cc1	1.3	–
CC(=O)Nc1ccc(S(=O)(=O)Nc2cccc(-c3nc(-c4ccc(NC(=O)c5cccnc5)c(Cl)c4)no3)c2)cc1	4.5	–
CN(C)C/C=C/C(=O)Nc1cc2c(Nc3ccc(F)c(Cl)c3)ncnc2cc1O[C@H]1CCOC1 [AFATINIB]	–	IC50 [4]: 1 µM; IC50 [5]: < 0.01 µM; IC50 [6]: 0.1 µM; IC50 [7]: 0.1 µM; IC50 [8]: 5 to 10 µM
NS(=O)(=O)c1ccc(NC(=O)Nc2cccc(-c3nc(-c4ccc(NC(=O)c5cccnc5)cc4Cl)no3)c2)cc1	> 10	–
C#Cc1cccc(NC(=O)Nc2cccc(-c3nc(-c4ccc(NC(=O)c5cccnc5)cc4Cl)no3)c2)c1	> 10	–
COc1ccc(NC(=O)Nc2cccc(-c3nc(-c4ccc(NC(=O)c5cccnc5)cc4Cl)no3)c2)cc1	3	–
CS(=O)(=O)Nc1ccc(NC(=O)Nc2cccc(-c3nc(-c4ccc(NC(=O)c5cccnc5)cc4Cl)no3)c2)cc1Cl	0.6	Activity [2]: inactive; Activity [3]: Active
O=C(Nc1ccc(-c2noc(-c3cccc(NS(=O)(=O)c4cccc(Cl)c4)c3)n2)c(Cl)c1)c1cccnc1	> 10	–
NS(=O)(=O)c1ccc(S(=O)(=O)Nc2cccc(-c3nc(-c4ccc(NC(=O)c5cccnc5)cc4Cl)no3)c2)cc1	> 10	–
CC(=O)Nc1ccc(S(=O)(=O)Nc2cccc(-c3nc(-c4ccc(NC(=O)c5cccnc5)cc4Cl)no3)c2)cc1Cl	> 10	–
O=C(Nc1ccc(NS(=O)(=O)C2CC2)cc1)Nc1cccc(-c2nc(-c3ccc(NC(=O)c4cccnc4)cc3Cl)no2)c1	0.3	Activity [2]: Active; Activity [3]: Active
CC(=O)Nc1ccc(NC(=O)Nc2cccc(-c3nc(-c4ccc(NC(=O)c5cccnc5)cc4Cl)no3)c2)cc1Br	1	–
O=C(Nc1ccc(-c2noc(-c3cccc(NS(=O)(=O)c4ccc(NC(=O)N5CCCC5)cc4)c3)n2)c(Cl)c1)c1cccnc1	5.8	–
CC(=O)Nc1ccc(S(=O)(=O)Nc2cccc(-c3nc(-c4ccc(NC(=O)c5cccnc5)c(C(F)(F)F)c4)no3)c2)cc1	> 10	–
C#Cc1cccc(Nc2ncnc3cc(OCCOC)c(OCCOC)cc23)c1 [ERLOTINIB]	–	IC50 [4]: 10 µM; IC50 [5]: 0.1 µM; IC50 [6]: 5 µM; IC50 [7]: > 20 µM
O=C(Nc1cccc(-c2nc(-c3ccc(NC(=O)c4cccnc4)cc3Cl)no2)c1)Nc1cc(C(F)(F)F)cc(C(F)(F)F)c1	1.9	–
COc1ccc(NC(=O)Nc2cccc(-c3nc(-c4ccc(NC(=O)c5cccnc5)cc4Cl)no3)c2)cc1C(F)(F)F	1.7	Activity [2]: inactive; Activity [3]: Active
O=C(Nc1cccc(-c2nc(-c3ccc(NC(=O)c4cccnc4)cc3Cl)no2)c1)c1ccccc1	12.8	–
NC(=O)Nc1ccc(S(=O)(=O)Nc2cccc(-c3nc(-c4ccc(NC(=O)c5cccnc5)cc4Cl)no3)c2)cc1	2.8	–

Structure (SMILES)	IC50 [1] [µM]	other results
CS(=O)(=O)Nc1cccc(NC(=O)Nc2cccc(-c3nc(-c4ccc(NC(=O)c5cccnc5)cc4Cl)no3)c2)c1	> 10	–
NS(=O)(=O)Nc1ccc(NC(=O)Nc2cccc(-c3nc(-c4ccc(NC(=O)c5cccnc5)cc4Cl)no3)c2)cc1	8.9	–
Cc1ccc(NC(=O)Nc2cccc(-c3nc(-c4ccc(NC(=O)c5cccnc5)cc4Cl)no3)c2)cc1	3.5	–
CS(=O)(=O)Nc1ccc(NC(=O)Nc2cccc(-c3nc(-c4ccc(NC(=O)c5cccnc5)cc4Cl)no3)c2)cc1C(F)(F)F	0.7	–
CC(=O)Nc1ccc(S(=O)(=O)Nc2cccc(-c3nc(-c4ccc(NC(=O)c5cccnc5)cc4)no3)c2)cc1	5.2	–
O=C(Nc1cccc(-c2nc(-c3ccc(NC(=O)c4cccnc4)cc3Cl)no2)c1)Nc1cccc(C(F)(F)F)c1	1.9	Activity [2]: inactive; Activity [3]: Active
COc1cccc(NC(=O)Nc2cccc(-c3nc(-c4ccc(NC(=O)c5cccnc5)cc4Cl)no3)c2)c1	6.7	–
NC(=O)Nc1ccc(NC(=O)Nc2cccc(-c3nc(-c4ccc(NC(=O)c5cccnc5)cc4Cl)no3)c2)cc1C(F)(F)F	3.4	–
O=C(Nc1ccccc1)Nc1cccc(-c2nc(-c3ccc(NC(=O)c4cccnc4)cc3Cl)no2)c1	> 10	–
COc1cc(-c2noc(-c3cccc(NS(=O)(=O)c4ccc(NC(C)=O)cc4)c3)n2)ccc1NC(=O)c1cccnc1	> 10	–
O=C(Nc1ccc(Cl)cc1)Nc1cccc(-c2nc(-c3ccc(NC(=O)c4cccnc4)cc3Cl)no2)c1	> 10	–
CCNC(=O)Nc1ccc(S(=O)(=O)Nc2cccc(-c3nc(-c4ccc(NC(=O)c5cccnc5)cc4Cl)no3)c2)cc1	3.1	–
CC(=O)Nc1ccc(NC(=O)Nc2cccc(-c3nc(-c4ccc(NC(=O)c5cccnc5)cc4Cl)no3)c2)cc1Cl	> 10	–
CC(=O)Nc1ccc(S(=O)(=O)Nc2cccc(-c3nc(-c4ccc(NC(=O)c5cccnc5)cc4C(F)(F)F)no3)c2)cc1	> 10	–
O=C(Nc1ccc(-c2noc(-c3cccc(NS(=O)(=O)c4ccc(NC(=O)N5CCCCC5)cc4)c3)n2)c(Cl)c1)c1cccnc1	> 10	–
O=C(Nc1ccc(S(=O)(=O)Nc2cccc(-c3nc(-c4ccc(NC(=O)c5cccnc5)cc4Cl)no3)c2)cc1)NC1CCCC1	> 10	–
C#Cc1ccc(NC(=O)Nc2cccc(-c3nc(-c4ccc(NC(=O)c5cccnc5)cc4Cl)no3)c2)cc1	> 10	–
CS(=O)(=O)Nc1ccc(NC(=O)Nc2cccc(-c3nc(-c4ccc(NC(=O)c5cccnc5)cc4Cl)no3)c2)cc1Br	0.7	–
O=C(Nc1ccc(-c2noc(-c3cccc(NS(=O)(=O)c4ccccc4)c3)n2)c(Cl)c1)c1cccnc1	> 10	–
Cc1ccc(S(=O)(=O)Nc2cccc(-c3nc(-c4ccc(NC(=O)c5cccnc5)cc4Cl)no3)c2)cc1	> 10	–
O=C(Nc1cccc(-c2nc(-c3ccc(NC(=O)c4cccnc4)cc3Cl)no2)c1)Nc1ccc(NC(=O)c2cccs2)c(C(F)(F)F)c1	2.9	–
CS(=O)(=O)Nc1ccc(NC(=O)Nc2cccc(-c3nc(-c4ccc(NC(=O)c5cccnc5)cc4Cl)no3)c2)cc1	0.6	Activity [2]: inactive; Activity [3]: Active
C=CC(=O)Nc1cc(Nc2nccc(-c3cn(C)c4ccccc34)n2)c(OC)cc1N(C)CCN(C)C [OSIMERTINIB]	–	IC50 [4]: […]; IC50 [5]: < 0.01 µM; IC50 [6]: 0.01 µM; IC50 [7]: 0.1 µM; IC50 [8]: 5 µM
CC(=O)Nc1ccc(S(=O)(=O)Nc2cccc(-c3nc(-c4ccc(NC(=O)c5cccnc5)cc4Cl)no3)c2)cc1	2.5	–
CC(C)c1cc(C(=O)N2CCc3sccc3C2)c(O)cc1O	–	GI50 [9]: 1.67 µM; GI50 [10]: 0.478 µM
COc1cccc(S(=O)(=O)Nc2cccc(-c3nc(-c4ccc(NC(=O)c5cccnc5)cc4Cl)no3)c2)c1	> 10	–

Source: ChEMBL document CHEMBL4359903, “1,2,4-Oxadiazole derivatives targeting EGFR and c-Met degradation in TKI resistant NSCLC” (Eur J Med Chem, 2019)
